From ChEMBL document CHEMBL5058577, “EUbOPEN Chemogenomics Library 2 (Multiplex)” (2022)

System: HEK-293T
Assay: Multiplex assay against HEK293T
Type: toxicity, cell-based
Settings: human
How it was run: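 Values for tubulin, mitochondrial-mass and membrane-permeability phenotypes are per cents of cells with healthy nuclei. These cells were identified by CellPathfinder machine-learning gating of live cells that had been stained at seeding with Hoechst33342, BioTracker Green Microtubule Cytoskeleton Dye, MitoTracker Red and Annexin V Alexa Fluor 680 and imaged on a CQ1 microscope at 37°C and 5% CO2 after compound addition. The gating first set Hoechst high-intensity objects apart from normal cells, then split normal cells into healthy, pyknosed or fragmented nuclei, and pyknosed cells into mitotic or apoptotic.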

[1] = 12 h, 1 µM, compound concentration 1 uM, replicate 1
[2] = 12 h, 1 µM, compound concentration 1 uM, replicate 2
[3] = 12 h, 10 µM, compound concentration 10 uM, replicate 1
[4] = 12 h, 10 µM, compound concentration 10 uM, replicate 2
[5] = 24 h, 1 µM, compound concentration 1 uM, replicate 1
[6] = 24 h, 1 µM, compound concentration 1 uM, replicate 2
[7] = 24 h, 10 µM, compound concentration 10 uM, replicate 1
[8] = 24 h, 10 µM, compound concentration 10 uM, replicate 2
[9] = 48 h, 1 µM, compound concentration 1 uM, replicate 1
[10] = 48 h, 1 µM, compound concentration 1 uM, replicate 2
[11] = 48 h, 10 µM, compound concentration 10 uM, replicate 1
[12] = 48 h, 10 µM, compound concentration 10 uM, replicate 2

O=C(O)CCC/C=C\CC1C(O)CC(O)C1/C=C/C(O)COc1cccc(Cl)c1 (stereo not drawn) [CLOPROSTENOL]
Population Apoptotic (%) [1]: 31% | Population Fragmented Nuclei (%) [1]: 7% | Population Healthy Nuclei (%) [1]: 81% | Population Hoechst High Intensity Objects (%) [1]: 9% | Population Membrane Permeable-Phenotype (%) [1]: 0% | Population Mitochondria Different-Phenotype (%) [1]: 44% | Population Mitotic Cells (%) [1]: 68% | Population Normal (%) [1]: 90% | Population Pyknosed Nuclei (%) [1]: 10% | Population Tubulin-Different-Phenotype (%) [1]: 35% | Total Cell Count [1]: 458 | Population Apoptotic (%) [2]: 40% | Population Fragmented Nuclei (%) [2]: 6% | Population Healthy Nuclei (%) [2]: 80% | Population Hoechst High Intensity Objects (%) [2]: 7% | Population Mitochondria Different-Phenotype (%) [2]: 56% | Population Mitotic Cells (%) [2]: 59% | Population Normal (%) [2]: 92% | Population Pyknosed Nuclei (%) [2]: 13% | Population Tubulin-Different-Phenotype (%) [2]: 23% | Total Cell Count [2]: 341 | Population Apoptotic (%) [3]: 45% | Population Fragmented Nuclei (%) [3]: 7% | Population Healthy Nuclei (%) [3]: 77% | Population Hoechst High Intensity Objects (%) [3]: 6% | Population Membrane Permeable-Phenotype (%) [3]: 0% | Population Mitochondria Different-Phenotype (%) [3]: 63% | Population Mitotic Cells (%) [3]: 54% | Population Normal (%) [3]: 93% | Population Pyknosed Nuclei (%) [3]: 14% | Population Tubulin-Different-Phenotype (%) [3]: 41% | Total Cell Count [3]: 395 | Population Apoptotic (%) [4]: 51% | Population Fragmented Nuclei (%) [4]: 8% | Population Hoechst High Intensity Objects (%) [4]: 13% | Population Mitochondria Different-Phenotype (%) [4]: 68% | Population Mitotic Cells (%) [4]: 48% | Population Normal (%) [4]: 86% | Population Tubulin-Different-Phenotype (%) [4]: 37% | Total Cell Count [4]: 357 | Population Apoptotic (%) [5]: 22% | Population Fragmented Nuclei (%) [5]: 11% | Population Healthy Nuclei (%) [5]: 76% | Population Hoechst High Intensity Objects (%) [5]: 7% | Population Membrane Permeable-Phenotype (%) [5]: 1% | Population Mitochondria Different-Phenotype (%) [5]: 25% | Population Mitotic Cells (%) [5]: 77% | Population Normal (%) [5]: 92% | Population Pyknosed Nuclei (%) [5]: 11% | Population Tubulin-Different-Phenotype (%) [5]: 28% | Total Cell Count [5]: 612 | Population Apoptotic (%) [6]: 34% | Population Fragmented Nuclei (%) [6]: 7% | Population Healthy Nuclei (%) [6]: 83% | Population Hoechst High Intensity Objects (%) [6]: 5% | Population Membrane Permeable-Phenotype (%) [6]: 0% | Population Mitochondria Different-Phenotype (%) [6]: 37% | Population Mitotic Cells (%) [6]: 65% | Population Normal (%) [6]: 94% | Population Pyknosed Nuclei (%) [6]: 9% | Population Tubulin-Different-Phenotype (%) [6]: 16% | Total Cell Count [6]: 477 | Population Apoptotic (%) [7]: 46% | Population Fragmented Nuclei (%) [7]: 10% | Population Healthy Nuclei (%) [7]: 78% | Population Hoechst High Intensity Objects (%) [7]: 7% | Population Membrane Permeable-Phenotype (%) [7]: 0% | Population Mitochondria Different-Phenotype (%) [7]: 46% | Population Mitotic Cells (%) [7]: 54% | Population Normal (%) [7]: 92% | Population Pyknosed Nuclei (%) [7]: 10% | Population Tubulin-Different-Phenotype (%) [7]: 35% | Total Cell Count [7]: 490 | Population Fragmented Nuclei (%) [8]: 12% | Population Hoechst High Intensity Objects (%) [8]: 11% | Population Mitochondria Different-Phenotype (%) [8]: 55% | Population Mitotic Cells (%) [8]: 53% | Population Normal (%) [8]: 88% | Population Pyknosed Nuclei (%) [8]: 9% | Population Tubulin-Different-Phenotype (%) [8]: 31% | Total Cell Count [8]: 483 | Population Apoptotic (%) [9]: 20% | Population Fragmented Nuclei (%) [9]: 15% | Population Healthy Nuclei (%) [9]: 77% | Population Hoechst High Intensity Objects (%) [9]: 4% | Population Membrane Permeable-Phenotype (%) [9]: 1% | Population Mitochondria Different-Phenotype (%) [9]: 15% | Population Mitotic Cells (%) [9]: 79% | Population Normal (%) [9]: 95% | Population Pyknosed Nuclei (%) [9]: 6% | Population Tubulin-Different-Phenotype (%) [9]: 15% | Total Cell Count [9]: 956 | Population Apoptotic (%) [10]: 28% | Population Fragmented Nuclei (%) [10]: 13% | Population Healthy Nuclei (%) [10]: 81% | Population Hoechst High Intensity Objects (%) [10]: 5% | Population Mitochondria Different-Phenotype (%) [10]: 20% | Population Mitotic Cells (%) [10]: 71% | Population Normal (%) [10]: 94% | Population Pyknosed Nuclei (%) [10]: 5% | Population Tubulin-Different-Phenotype (%) [10]: 11% | Total Cell Count [10]: 703 | Population Apoptotic (%) [11]: 33% | Population Fragmented Nuclei (%) [11]: 16% | Population Healthy Nuclei (%) [11]: 76% | Population Hoechst High Intensity Objects (%) [11]: 7% | Population Membrane Permeable-Phenotype (%) [11]: 0% | Population Mitochondria Different-Phenotype (%) [11]: 32% | Population Mitotic Cells (%) [11]: 66% | Population Normal (%) [11]: 92% | Population Pyknosed Nuclei (%) [11]: 6% | Population Tubulin-Different-Phenotype (%) [11]: 18% | Total Cell Count [11]: 659 | Population Apoptotic (%) [12]: 25% | Population Fragmented Nuclei (%) [12]: 18% | Population Healthy Nuclei (%) [12]: 75% | Population Hoechst High Intensity Objects (%) [12]: 6% | Population Membrane Permeable-Phenotype (%) [12]: 1% | Population Mitochondria Different-Phenotype (%) [12]: 25% | Population Mitotic Cells (%) [12]: 74% | Population Normal (%) [12]: 93% | Population Pyknosed Nuclei (%) [12]: 5% | Total Cell Count [12]: 731
